PfGluPho inh – PfG6PD enzyme inhibitors, primary screen, biochemical, fluorescence intensity, uHTS; glucose-6-phosphate dehydrogenase-6-phosphogluconolactonase (Plasmodium falciparum 3D7); PfGluPho enzyme, NADPH resazurin-diaphorase fluorescence; inhibition, % at 20 µM; 350,000 tested, 0.78% active; AID 504690, 2011;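 active = inhibition reaching at least a set limit at 20 µM in the primary screen, cut at about 59% in these data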;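 note: 0% = DMSO wells with substrate and 100% = DMSO wells lacking glucose-6-phosphate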
UCH37 inh – inhibitors of human UCH37 deubiquitinase, primary screen, biochemical, Ub-AMC cleavage, fluorescence | Ubiquitin carboxyl-terminal hydrolase isozyme L5 (Homo sapiens), Q9Y5K5 | purified proteasome/UCH37 | inhibition, % (no concentration beside the values) | 330,000 tested, 0.33% active | AID 588478, 2011;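 active = mean inhibition over replicate wells above about 20%, limit read from the data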;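 note: 0% = compound-free wells with enzyme and 100% = wells lacking proteasome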
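Material: human UCH37 enzyme supplied as purified proteasome complex / Amount: 0.15 nM proteasome as dispensed / Buffer or medium: pH 7.4 Tris-HCl (50 mM) with ovalbumin, ATP-MgCl2, DTT / Times: preincubation 30 min, reaction 25 min, room temperature / Technique: AMC fluorescence from Ub-AMC cleavage, excitation 355 nm, emission 460 nm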
HKDC1 inhibitor – HKDC1 hexokinase inhibitors, primary screen, biochemical, fluorescence, uHTS; Q2TB90; 340,000 tested, 0.16% active; inhibition, % at 20 µM; recombinant HKDC1, G6PDH/diaphorase resazurin coupled fluorescence; AID 493160, 2011;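 active = inhibition above about 35% when tested at 20 µM, limit read from the data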;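 note: plate controls were DMSO wells with enzyme for no effect and DMSO wells lacking enzyme for full effect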
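Material – in-house recombinant HK5 (HKDC1) enzyme · Quantity – HKDC1 at 5 µg/mL · Buffer or medium – pH 8.0 Tris buffer with 10 mM MgCl2 · Reagent – glucose with 1 mM ATP · Dosing – single 20 µM dose · Times – reaction time 90 min, room temperature, protected from light · Technique – resorufin fluorescence at 613 nm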
B2AR ag – beta2AR agonists driving receptor internalization, primary screen, cell-based, FAP fluorogen, flow cytometry; Am2.2-beta2AR cells; response, % (no concentration beside the values); 340,000 tested, 0.43% active; AID 504454, 2011;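 active = response above a set limit, near 3 SD of response in nonfluorescent compounds, cut at about 42% in these data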
Target sequence (P07550 whole entry, looked up): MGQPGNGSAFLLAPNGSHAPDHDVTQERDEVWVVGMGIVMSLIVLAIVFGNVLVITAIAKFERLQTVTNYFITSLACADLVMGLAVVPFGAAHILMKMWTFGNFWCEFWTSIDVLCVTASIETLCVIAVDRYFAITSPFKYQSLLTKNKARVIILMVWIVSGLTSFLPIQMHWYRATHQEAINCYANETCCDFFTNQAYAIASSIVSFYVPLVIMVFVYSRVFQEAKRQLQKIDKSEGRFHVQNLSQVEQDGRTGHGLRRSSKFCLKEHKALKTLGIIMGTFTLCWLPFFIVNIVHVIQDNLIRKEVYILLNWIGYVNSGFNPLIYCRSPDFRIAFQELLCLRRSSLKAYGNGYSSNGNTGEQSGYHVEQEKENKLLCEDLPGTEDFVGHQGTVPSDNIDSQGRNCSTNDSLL
H9c2 protect – cardioprotection against H2O2-induced cell death, primary screen, uHTS, H9c2 cells, ATPLite luminescence | H9c2 cardiomyocytes, H2O2 injury protection, 2 h | protection from H2O2 cell death, % at 20 µM | 360,000 tested, 0.63% active | AID 588492, 2011;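 active = compounds giving at least 50% protection of heart cells from peroxide-induced death in the single-dose screen, raw or plate-pattern-corrected value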;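 note: 0% = DMSO wells with peroxide and 100% = DMSO wells without peroxide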
aDG glyco act – activators of alpha-DG glycosylation, primary screen, uHTS, Pro5-aDG cells, AlphaScreen; activation, % at 10 µM; AID 624168, 2012; 360,000 tested, 0.22% active; alpha-DG glycosylation AlphaScreen (IIH6); 0% Pro5, 100% B10-LARGE cell signal;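 active = activation of at least 8% versus controls, or a plate z-score of at least 8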;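 note: Pro5 are CHO cells carrying HIG-tagged alpha-DG that lacks glycosylation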
Beta2AR ag CP1 – beta2AR agonists via receptor internalization, confirmation, cell-based, FAP fluorogen, flow cytometry, single point, cherry pick 1; shares compounds with B2AR ag; Am2.2-beta2AR cells, FAP surface receptor; hits give low values; percent response (surface receptor), % at 10 µM; 1,100 tested, 25% active;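 active = surface receptor percent response at or below 58%, roughly 3 SD from nonfluorescent compounds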
B2AR FAP counter – counter-screen for beta-2AR agonists: fluorescence in Am2.2 cells; shares compounds with B2AR ag; FAP fluorogen flow cytometry, fluorescence counterscreen; hits give low values; calls only at 10 µM; 1,100 tested, under 10 active;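 active = percent response below a set limit in fluorescence channel 1 and below 50% in channel 8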
PfG6PD confirm – PfG6PD inhibitors, hit retest, confirmation, biochemical, fluorescence intensity, single concentration. shares compounds with PfGluPho inh. recombinant PfGluPho, NADPH-diaphorase-resazurin fluorescence. AID 504753, 2011. 2,400 tested, 34% active. inhibition, % at 20 µM;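 active = inhibition of at least 50% at 20 µM in any single replicate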;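 note: 0% = DMSO with substrate and 100% = DMSO lacking glucose-6-phosphate substrate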
Diaph ctr 10uM – diaphorase inhibitors and chemical oxidizers, confirmation, counter-screen for P. falciparum G6PD inhibitor project, biochemical, fluorescence intensity, 10 µM NADPH; shares compounds with PfGluPho inh; diaphorase-coupled resazurin reduction, NADPH 10 uM; inhibition, % at 20 µM; 820 tested, 39% active; AID 504862, 2011;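 active = average inhibition reaching 50% or more with the compound at 20 µM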;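 note: resorufin red fluorescence formed as diaphorase reduces resazurin using NADPH; 0% = DMSO with enzyme and 100% = DMSO without enzyme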
Diaph ctr 30uM – diaphorase inhibitors and chemical oxidizers, confirmation, counter-screen for P. falciparum G6PD inhibitor project, biochemical, fluorescence intensity, 30 µM NADPH; shares compounds with PfGluPho inh; Diaphorase/resazurin coupled assay, resorufin fluorescence; inhibition, % at 20 µM; 820 tested, 29% active; AID 504863, 2011;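 active = inhibition averaging 50% or more, tested at 20 µM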;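 note: 0% = DMSO with enzyme and 100% = DMSO wells lacking diaphorase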
* hit, by the source's call; i = inactive; . = no result given; + = active, no number. In the library only some 2.1% were active in any assay of this set; here they are far more common.

SMILES	PfGluPho inh	UCH37 inh	HKDC1 inhibitor	B2AR ag	H9c2 protect	aDG glyco act	Beta2AR ag CP1	B2AR FAP counter	others
CCOc1cccc(N2C(=O)/C(=C/c3ccco3)C(=O)NC2=S)c1	-8.7	7.2	11.2	12.4	2.5	0.1	.	.
OC12ONC(c3ccccn3)C1N1CCC2CC1 (configuration not stated)	-19.8	-2.7	-11.8	8.5	3.8	-0.3	83.4	i
COc1ccc(OC)c(C(O)C2CCCCN2)c1 (configuration not stated)	-11.1	0.7	-5.5	2.2	0.4	0.0	109.2	i
CN(C)c1ccc(/C=C/C=C/c2sc3ccccc3[n+]2C)cc1	18.0	.	2.6	16.8	-9.9	2.8	.	.
CC[n+]1c(/C=C/C=C/c2ccc(N(C)C)cc2)sc2ccccc21	53.1	19.1	19.1	46.2*	-17.9	1.9	104.6	i
Cc1cccc(N=C2c3cc([N+](=O)[O-])ccc3-c3c2cc([N+](=O)[O-])cc3[N+](=O)[O-])c1	74.2*	9.5	27.5	-0.6	-18.8	-0.3	.	.	PfG6PD confirm=17.9
C#CC1(O)CCC2C3CCC4=CC(=NOCC(=O)NCC(=O)NC(C(=O)O)C(C)C)CC[C@]4(C)C3CC[C@@]21C (some centres not stated)	.	0.5	.	.	.	.	.	.
C=CCN1CC[C@]23c4c5ccc(O)c4O[C@H]2C(=O)CC[C@@]3(O)[C@H]1C5	11.7	-0.1	0.7	1.3	-3.2	-0.1	.	.
FC(F)(F)c1ccccc1CNCCc1c[nH]c2ccccc12	11.7	0.5	1.6	-2.6	-0.5	-0.1	.	.
CC(NCc1ccccc1Cl)C(O)c1ccccc1 (configuration not stated)	-10.1	2.2	-9.8	-0.2	6.2	0.0	111.6	i
O=C1C(Cl)=CC(=Nc2ccc(O)cc2)C=C1Cl	115.7*	1.9	13.5	-5.2	-0.1	-0.2	.	.	PfG6PD confirm=110.6*;Diaph ctr 10uM=93.3*;Diaph ctr 30uM=81.5*
COc1c(C)cc(C(=O)C2CCCN(C3CCOCC3)C2)cc1C (configuration not stated)	-8.8	-0.4	-6.0	58.4*	1.6	-0.1	125.5	i
CC(C)n1c(O)c(C2c3cc(Cl)ccc3Oc3[nH]c(=O)n(C(C)C)c(=O)c32)c(=O)[nH]c1=O (configuration not stated)	15.8	8.1	6.9	59.0*	-9.2	-0.3	47.6*	+
CC(=NN=C(N)N)c1ccccc1	.	5.0	.	.	.	.	.	.
NCCc1cc(O)c(O)cc1O	94.0*	.	14.7	3.6	-14.9	-0.2	.	.	PfG6PD confirm=67.7*;Diaph ctr 10uM=52.6*;Diaph ctr 30uM=47.0
O=C(CSC1c2ccccc2-c2ccccc21)NN=Cc1ccccc1C(=O)O	.	2.3	.	.	.	.	.	.
C=CCN1CCc2cccc3c2[C@H]1Cc1ccc(O)c(O)c1-3	80.6*	.	7.2	-7.9	45.3	0.0	.	.	PfG6PD confirm=84.0*;Diaph ctr 10uM=22.8;Diaph ctr 30uM=13.8
